According to the array DNA melting data of Ke et al. (doi:10.1101/2024.01.08.574731):

Key:
[1] = folding enthalpy; higher = less favourable; fluorescence melt of hairpins on a sequencing array, two-state fit; details: sodium 0.088 M
In short: (§1)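 Bootstrapped two-state fits yielded melting temperature and folding enthalpy for library hairpins. Cy3 fluorescence, with annealed Cy3 and quencher oligos, was imaged on a sequenced MiSeq flow cell in 50 mM Na-HEPES pH 8.0, 25 mM NaCl in 2.5 °C steps up to 60 °C, and normalised to pre-quench Cy3 and to control constructs. Four replicates were combined by inverse variance, and fitted temperatures were raised by 9.35 °C to match UV melts.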

[2] = melting temperature; fluorescence melt of hairpins on a sequencing array, two-state fit, raised by 9.35 °C to match UV melts; details: sodium 0.088 M
In short: as §1

Row | Sequence | folding enthalpy [1] [kcal/mol] | Tm [2] [°C]
1 | GGCGTCGAAAGACGCGCC ((((((....)))..))) | -6.87 | 62.7
2 | GCCGCGCGAAAGCTCAGC ((.(.((....)).).)) | -10.8 | 35.1
3 | GATGGGGGAAACCCTGTC ((..(((....)))..)) | -22.5 | 33.2
4 | GATCGGGACGCCGATC ((((((....)))))) | -36.6 | 59.5
5 | GCGTGAGGAAACCCACGC (((((.(....).))))) | -42.2 | 57.7
6 | GGACTCGGAAACGAGTTC (.(((((....))))).) | -38.3 | 53.6
7 | GGATAGGCGAAAGCCTCC (((..(((....)))))) | -10.2 | 36.6
8 | GATCGGGTCCCCGATC ((((((....)))))) | -40.4 | 61.3
9 | GATCCCCCCTGGGATC ((((((....)))))) | -39.1 | 58.4
10 | GCCACTGGAAACAGCAGC ((..(((....)))..)) | -11.8 | 25.5
11 | GACAAACGAAAGTTCGTC (((.(((....))).))) | -25.2 | 43.2
12 | GATCTTATGTAAGATC ((((((....)))))) | -36.6 | 45.2
13 | GGAAGCGGAAACGCCTCC (((.(((....))).))) | -20 | 45.6
14 | GGTAGCGAAAGCTAAACC ((((((....)))..))) | -15 | 42.8
15 | GATCTTTGTAAAGATC ((((((....)))))) | -34.3 | 47.5
16 | GATCGCGAAAGCGAGATC ((((((....)))..))) | -13.8 | 60.6
17 | GTCGGGGGAAACTCCGAC (((((.(....).))))) | -44.7 | 57.6
18 | GAAGGCGAAAGCCGTTTC ((((((....)))..))) | -10.9 | 39
19 | GGAGTCCGAAAGGAGTCC (((.(((....))).))) | -44.2 | 63.3
20 | GTCCGGTCGAAAGACGAC (((..(((....)))))) | -12.6 | 38.5
21 | GCTCCGCGAAAGCGAGC (((.(((....)))))) | -20.6 | 61.7
22 | GATCTCTGACGAGATC ((((((....)))))) | -30.5 | 50
23 | GATCAATTCATTGATC ((((((....)))))) | -50.7 | 53.1

Row | Sequence | folding enthalpy [1] [kcal/mol] | Tm [2] [°C]
24 | GATCAGTCCGCTGATC ((((((....)))))) | -53.2 | 53.1
25 | GGGTGGGGAAACCTGCCC (((..((....))..))) | -25.5 | 49.7
26 | GATCTGCCCCAGATC ((((((...)))))) | -33.6 | 49.2
27 | GATCGCGTGGCGATC ((((((...)))))) | -32.6 | 69
28 | GGACGTCGAAAGACATCC (((.(((....))).))) | -26.5 | 47.3
29 | GGCCGCGAAAGCGAAGCC ((((((....)))..))) | -27.7 | 58.9
30 | GGCAGCGGAAACGCCGCC (((.(((....))).))) | -31.3 | 61.5
31 | GATCAATACATTGATC ((((((....)))))) | -37.3 | 49.2
32 | GATCCGGACGCGGATC ((((((....)))))) | -38 | 59.5
33 | GTGTTTGGAAACGAACAC (((((.(....).))))) | -35.8 | 49.5
34 | GTCTGCGAAAGCACCGAC ((((((....)))..))) | -12.7 | 32.3
35 | GAGCCACGAAAGTGTCTC (((.(((....))).))) | -29 | 50
36 | GATCAAAAAGTTGATC ((((((....)))))) | -14.1 | 33
37 | GGTTGAACGAAAGTTACC (((..(((....)))))) | -13.2 | 31.1
38 | GTGACCGAAAGGTCGCAC ((((((....)))..))) | -11.1 | 58.6
39 | GCAGGCCGAAAGGCTTGC (((.(((....))).))) | -29.2 | 69.1
40 | GCATGTGGAAACACATGC (((((((....))))))) | -37.1 | 68.5
41 | GCCTGGGCGAAAGCCGGC (((..(((....)))))) | -23.7 | 55.2
42 | GATCGACACCTCGATC ((((((....)))))) | -44.7 | 52.5
43 | TATCTGAAAAGATA (((((....))))) | -11.5 | 29.8
44 | GACGCCGAAAGGCGTGTC ((((((....)))..))) | -8.76 | 66.9
45 | GATCCTGACCAGGATC ((((((....)))))) | -45.1 | 56.5
46 | GAACACGAAAGTGCGTTC ((((((....)))..))) | -13 | 31.2

Row | Sequence | folding enthalpy [1] [kcal/mol] | Tm [2] [°C]
47 | GGCGACCGAAAGGTAGCC (((.(((....))).))) | -26.2 | 69
48 | GGTGAGGGAAACTTCACC (((((.(....).))))) | -32.1 | 46.8
49 | GGGTCGCGAAAGCGCCC (((.(((....)))))) | -22.4 | 65.3
50 | GGCACCGGAAACAGCGCC (((.(.(....).).))) | -22.1 | 34.5
51 | GGTAATGGAAACATTGCC ((.((((....)))).)) | -29.2 | 46.7
52 | GATCGAGACATCGATC ((((((....)))))) | -38.9 | 58.8
53 | GCTTGGGGAAACTCAAGC (((((.(....).))))) | -35.8 | 51.3
54 | CGTACGGAAACGTGCACG ((((((....)))..))) | -14.5 | 36.2
55 | GAAGGCGAAAGCCTCTTC ((((((....)))..))) | -21.5 | 54.5
56 | GCCGGCGAAAGCCCGGGC ((((((....)))..))) | -17.6 | 62.1
57 | CGTGCCGGAAACGGAACG (((.(((....))).))) | -37.7 | 55.9
58 | GGTGGGACGAAAGTCACC (((..(((....)))))) | -14.4 | 47
59 | GACCAGGGAAACCCAGTC (((..((....))..))) | -18.4 | 29.1
60 | GGTCGTCGAAAGACTACC (((.(((....))).))) | -30.6 | 48.6
61 | GATCCCCTCGGGGATC ((((((....)))))) | -32.5 | 67.6
62 | GATCACTGACGTGATC ((((((....)))))) | -32 | 54.3
63 | GTGCTCCCGAAAGGGCAC (((..(((....)))))) | -19.9 | 49.8
64 | GCAGATCCGAAAGGATGC (((..(((....)))))) | -16.3 | 45.2
65 | GTCAATGGAAACATCGAC (((.(((....))).))) | -33.1 | 33.3
66 | GCGATCGAAAGATGCGC ((((((....))).))) | -27.8 | 53.6
67 | GCCTGAGAAATCAGGC ((((((....)))))) | -39.2 | 62.5
68 | GGTATCGGAAACGATACC (((((((....))))))) | -48.7 | 64
69 | GATCATCAAAATGATC ((((((....)))))) | -33.3 | 45

Row | Sequence | folding enthalpy [1] [kcal/mol] | Tm [2] [°C]
70 | CCCCAGAAATGGGG (((((....))))) | -16 | 52.2
71 | CGCGGAAAAACAACAACAACCGCG ((....................)) | -29.6 | 37.3
72 | GATCCGCGAAAGCGCATC (((.(((....))).))) | -14.1 | 36.5
73 | GGAGACCGAAAGGTTCC (((.(((....)))))) | -22.5 | 48
74 | GATCTGTGAACAGATC ((((((....)))))) | -43 | 52.9
75 | GCACGCGGAAACACGCGC ((.((.(....).)).)) | -11.2 | 40.1
76 | GATCCGGATCGGATC ((((((...)))))) | -35.4 | 55.6
77 | GACTAGCGAAAGCTGGTC (((.(((....))).))) | -34.1 | 61
78 | GCGATACCGAAAGGTCGC (((..(((....)))))) | -29.3 | 54.3
79 | GATATGAAAATATC (((((....))))) | -15.7 | 35.7
80 | GGTACAGGAAACCGTACC (((((.(....).))))) | -33 | 47.1
81 | GCGAGGAAACTCGC (((((....))))) | -32.6 | 66.4
82 | GGCTAGGGAAACCTAACC ((.((((....)))).)) | -30.3 | 35.2
83 | CGGCCGGAAACGGAGCCG ((((((....)))..))) | -34.7 | 54.6
84 | GCCGGCGAAAGCCGAGGC ((((((....)))..))) | -13.4 | 63.1
85 | GATCTCCACGGAGATC ((((((....)))))) | -39.2 | 55.9
86 | GGCGAGTCGAAAGACGCC (((..(((....)))))) | -22.2 | 56.3
87 | GATCACATCTGTGATC ((((((....)))))) | -38.7 | 57.9
88 | GAAGTACCGAAAGGTTTC (((..(((....)))))) | -9.64 | 27.2
89 | GAACTTGAAAAAGTTC ((((((....)))))) | -28.8 | 49.7
90 | GATCAGATCCCTGATC ((((((....)))))) | -31.8 | 48.3
91 | GACCGTGGAAACGCGGTC (((((.(....).))))) | -40 | 58.6
92 | GATCCTTACAAGGATC ((((((....)))))) | -38.1 | 54.2
